JMJD2C inh – inhibitors of GASC-1 histone demethylase, primary screen, biochemical, fluorescence, DELFIA europium; Lysine-specific demethylase 4C (Homo sapiens), Q9H3R0; GST-JMJD2C(1-420) H3K9me3 demethylation; inhibition, % at 2.35 µM; actives 0.069% (n = 330,000); AID 2099, 2009;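 active = more than half of a compound's replicate wells show inhibition beyond 50%, single wells judged on their own value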;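 also: signal counts dimethyl H3K9 product captured on neutravidin plate; 0% = median of DMSO wells and 100% = 0.3 times that DMSO median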
697 NFkB inh – inhibitors of PMA/ionomycin-induced NF-kB reporter, 697 cells, primary screen, B-cell NF-kB inhibitor project, cell-based, luminescence, uHTS; 697 B-cell NF-kB luciferase reporter, 16 h; inhibition, % at 4 µM; actives 0.33% (n = 330,000); AID 435022, 2010; in the data active = inhibition above about 35%
NR2E3 ag-1 – inhibitors of NR2E3-RetCOR corepressor binding, primary screen, NR2E3 agonist project, biochemical, TR-FRET, GST-NR2E3, biotin-RetCOR; inhibition of corepressor binding, % at 4.78 µM; 1536-well; Photoreceptor-specific nuclear receptor (Homo sapiens), Q9Y5X4; actives 0.12% (n = 320,000);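 active = percent inhibition above the cutoff of mean plus 3 SD of all tested compounds, set per screening campaign, cut at about 20% in these data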;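 also: 0% = DMSO wells and 100% = biotin wells as full block of FRET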
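Format: 1536-well format; test system: GST-NR2E3 and biotin-RetCOR proteins; read-out basis: percent inhibition of TR-FRET ratio; timing: 5 h incubation at 4 °C; detection: time-resolved FRET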
GalR3 antagonist – GalR3 antagonists in HEK293 cells, primary screen, cell-based, fluorescence readout; Galanin receptor type 3 (Homo sapiens), O60755; HEK293 GalR3-CNG cAMP membrane potential fluorescence; galR3 body fused to GalR1 C-terminus; inhibition, % at 3 µM; actives 0.44% (n = 360,000);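 active = inhibition above the screen-wide average plus 3 SD, cut at about 13% in these data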;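 also: forskolin and galanin both at EC90 stimulate the cells; cAMP rise reported by CNG channel membrane potential dye signal; 0% = forskolin plus galanin with DMSO and 100% = forskolin alone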
Target sequence (O60755 1-299 limits assumed): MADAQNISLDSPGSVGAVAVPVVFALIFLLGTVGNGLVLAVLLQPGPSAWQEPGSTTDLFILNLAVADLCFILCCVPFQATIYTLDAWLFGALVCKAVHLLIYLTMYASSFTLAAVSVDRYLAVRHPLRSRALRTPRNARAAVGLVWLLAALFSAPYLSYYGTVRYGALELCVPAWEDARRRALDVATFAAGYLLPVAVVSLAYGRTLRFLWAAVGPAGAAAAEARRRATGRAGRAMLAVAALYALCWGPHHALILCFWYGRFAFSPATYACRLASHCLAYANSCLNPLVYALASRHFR
Jurkat NFkB inh – inhibitors of induced NF-kB luciferase reporter, primary screen, TCR NF-kB activation inhibitor project, cell-based, luminescence, uHTS | AID 435003, 2010 | inhibition, % at 4 µM | Jurkat, PMA/ionomycin-induced NF-kB luciferase reporter | actives 0.53% (n = 330,000); in the data active = inhibition above about 50%
NR2E3 ag-2 – NR2E3 agonists in two-hybrid cells, primary screen, cell-based, luminescence, CHO-S, Gal4-NCOR/VP16-NR2E3 | Photoreceptor-specific nuclear receptor (Homo sapiens), Q9Y5X4 | luciferase | inhibition of corepressor binding, % at 3.98 µM | actives 0.35% (n = 360,000) | AID 602229, 2012;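 active = inhibition above the mean of all tested compounds plus 3 SD, cut at about 70% in these data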;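 also: 0% = DMSO with NR2E3 transfected cells and 100% = cells lacking NR2E3 construct; higher means lower luciferase signal from less NR2E3 corepressor binding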
Jurkat NFkB conf – PMA/ionomycin-induced NF-kB reporter inhibitors, Jurkat retest, confirmation, T-cell NF-kB inhibitor project, cell-based, luminescence, single concentration. shares compounds with Jurkat NFkB inh. Jurkat NF-kB luciferase, 16 h. inhibition, % at 4 µM. actives 27% (n = 2,700);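 active = inhibition reaching about 45% at 4 µM in either replicate, limit read from the data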;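 also: plate controls were PMA/ionomycin stimulated DMSO wells for no effect and unstimulated DMSO wells for full effect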
Starred values were filed as active, the others as inactive; . = no result given. Hits are enriched below; roughly 1.5% of the tested compounds scored in any of these assays.

SMILES	JMJD2C inh	697 NFkB inh	NR2E3 ag-1	GalR3 antagonist	Jurkat NFkB inh	NR2E3 ag-2	Jurkat NFkB conf
COc1ccc2c(c1)C(=O)N1[C@H]3c4cc(Br)ccc4OC[C@@H]3[C@H](c3ccccc3)[C@]1(C)C(=O)N2	-9	31	5	.	52*	30	53*
Cc1ccc(-c2nc(-c3ccncc3)no2)cc1	-1	.	.	-8	.	-88	.
Cc1ccc(NCCC(=O)c2cccs2)cc1C	-3	-124	2	-4	-180	-59	-7
O=C(CCC(=O)N1CCN(S(=O)(=O)c2ccccc2)CC1)c1ccc(Br)cc1	12	11	.	-6	2	2	.
Clc1ccc2c(c1)C(C1=NCCN1)c1ccccc1CS2 (stereo not drawn)	13	5	0	-2	63*	-47	43*
Cc1ccc(S(=O)(=O)Nc2ccccc2-c2ccccc2)cc1	5	-50	0	-11	59*	-54	50*
CC(C)(C)c1ccc(Oc2ccc(NC(=O)c3ccco3)cn2)cc1	0	-143	-1	-6	53*	46	40
Cc1ccc(O)c(NC(=O)CCC2CCCCC2)c1	2	3	3	0	64*	-69	40
Cc1c(-n2c(O)c(C3=c4ccccc4=NC3=O)sc2=S)c(=O)n(-c2ccccc2)n1C	-3	2	1	-2	-6	-16	.
Cc1ccc(S(=O)(=O)N2CCCCC2CCNC(=O)C(=O)NCCc2ccco2)cc1 (stereo not drawn)	7	-15	0	2	60*	-42	25
Cc1cc(NC(=S)NC(=O)c2ccccc2)ccc1-c1cc2ccccc2oc1=O	-7	-24	0	-4	59*	-13	4
Cc1cc(-n2c(C)cc(C(=O)COc3ccccc3[N+](=O)[O-])c2C)no1	11	-7	1	-4	-9	-46	.
CCC(NC(=O)c1ccncc1)c1ccccc1 (stereo not drawn)	12	16	-1	-4	-4	-3	.
O=C1CC(c2cccc(Br)c2)c2cc3c(cc2N1)CCC3 (stereo not drawn)	2	-72	0	-9	54*	-42	45
O=C(CCCN1C(=O)/C(=C\c2ccccc2)SC1=S)Nc1ccc(C(=O)O)cc1	25	19	2	-3	-11	2	.
Cc1noc(C)c1COc1ccc(C(=O)OCc2nnc(-c3ccc(Cl)cc3)o2)cc1	1	19	1	-4	6	-9	.
CC(=O)[C@@]1(O)CCC2C3CC[C@H]4C[C@@H](O)CC[C@]4(C)C3CC[C@@]21C (stereo partly drawn)	0	-10	.	-5	0	0	.
Cc1ccc(NC(=O)c2scc3c2CCCC3)cc1	-8	-226	-4	1	-231	-161	-122
CCCNC(=O)c1nnsc1S(=O)c1ccc(Cl)cc1 (stereo not drawn)	-13	2	.	3	59*	17	17
Cc1cc(N2CCOCC2)ccc1/C=C1\SC(=O)N(C(C)C)C1=O	6	-101	-3	3	-170	-31	-58
O=[N+]([O-])c1ccc(C2=NN(CCO)C(=Nc3ccc(OC(F)(F)F)cc3)SC2)cc1	12	0	1	-7	75*	27	11
O=C(CCN1C(=O)c2ccccc2C1=O)N1CCC(c2ccccc2)C1 (stereo not drawn)	2	-8	-1	-4	4	-22	.
COc1ccc(-c2cc3c(=O)n(CC(=O)NCCCN4CCC(Cc5ccccc5)CC4)ncn3n2)cc1	-10	-83	3	-4	33	0	.
CCOC(=O)CSC1=C(C#N)C(c2ccc(C)s2)CC(=O)N1 (stereo not drawn)	-3	5	3	-9	57*	-16	49*
CCOC(=O)c1c(N)sc(C(=O)Nc2ccccc2F)c1C	7	-175	3	-2	-186	-138	-146
SMILES	JMJD2C inh	697 NFkB inh	NR2E3 ag-1	GalR3 antagonist	Jurkat NFkB inh	NR2E3 ag-2	Jurkat NFkB conf
O=C(NC12CC3CC(CC(C3)C1)C2)c1ccc(-c2ccc(Cl)cc2)o1	-18	-180	1	-1	-153	-52	-73
CCOc1ccccc1NC(=O)c1cccc(NC(=O)c2ccco2)c1	1	-35	0	-3	57*	-118	31
Cc1csc(NC(C)c2nc3cc(Cl)c(N4CCCCC4)cc3n2CCOCCO)n1 (stereo not drawn)	1	5	1	1	-6	-7	.
Cc1ccc(NC(=O)c2ccco2)c(NC(=O)Cc2cccs2)c1	2	15	-1	2	7	-10	.
Cc1cccc(OCCNC(=O)c2ccc(Cl)c(S(=O)(=O)NCc3cccnc3)c2)c1	8	-28	3	7	66*	-34	40
COc1ccccc1C(=O)Nc1ccc2c(c1)nc(CCNC(C)=O)n2C	-2	-38	2	-7	-42	-25	.
COc1ccn(C2CCCCO2)c(=O)n1 (stereo not drawn)	.	.	.	-2	.	-13	.
Oc1ccc2ccccc2c1N=Nc1ccccn1	-5	-9	-2	-4	62*	-18	52*
COC(=O)c1cccc(NC(=O)NC(=O)c2ccccc2Cl)c1	2	3	5	-5	62*	-62	-7
Cn1cccc1/C=C1\SC(=Nc2ccc(O)cc2)NC1=O	6	-52	-5	2	56*	-26	8
COc1ccc(C(=O)N[C@H](C(=O)Nc2nc3ccccc3[nH]2)C(C)C)cc1	-16	-185	4	-3	28	-173	.
[O-][n+]1onc2c3ccnnc3ccc21	5	-1	0	8	-6	-5	.
CCCCCc1ccc(OCCOCCn2c[n+](C)c3ccccc32)c(CCCCC)c1	-1	.	.	.	.	-17	.
Cc1cc(Br)cn2c(Cc3ccccc3C(F)(F)F)c(-c3ccccc3)nc12	.	.	.	-7	.	-3	.
O=C(N/C(=C/c1ccccc1Cl)C(=O)N1CCCCC1)c1ccco1	3	11	-2	2	2	-32	.

Screens as filed in PubChem.
